According to paper PMC8592288 (Bioorganic chemistry, 2021):

Assays:
[1] = test system: IL-1β; assay: HTRF IL1β cytokine assay, supernatant of activated RAW264.7 macrophages; type: cell-based, mouse; details: INFγ/LPS activated RAW264.7; 1,25(OH)2D3 20 nM, CTA 20 μM
[2] = test system: RAW264.7; assay: Griess assay, NO in IFNγ/LPS-activated RAW264.7 macrophages; type: cell-based, mouse; details: INFγ/LPS activated RAW264.7; 1,25(OH)2D3 20 nM, CTA 5 and 20 μM; 24-hour treatment
[3] = test system: RAW264.7 cells; assay: Cytotoxicity on RAW264.7 cells, CellTiter-Glo; type: cell-based, mouse; details: RAW264.7, concentrations up to 100 μM
[4] = test system: CYP24A1; details: at 7.5 μM; cited from earlier work
[5] = target: ERβ-LBD (Homo sapiens, UniProt Q92731); assay: Fluorescence polarization coactivator binding assay; type: biochemical
ERβ-LBD, sequence (Q92731 264-498 limits assumed, species assumed): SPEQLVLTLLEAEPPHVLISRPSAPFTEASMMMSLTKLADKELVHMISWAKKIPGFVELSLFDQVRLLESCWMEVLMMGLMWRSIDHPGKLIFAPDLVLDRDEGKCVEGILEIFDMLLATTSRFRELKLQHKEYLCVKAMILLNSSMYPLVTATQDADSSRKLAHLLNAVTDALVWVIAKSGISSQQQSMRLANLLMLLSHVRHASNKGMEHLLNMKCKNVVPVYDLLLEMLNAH
Summary of the method: (§1)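 For ERα and ERβ, 1 μM LBD was mixed with 7 nM Texas Red-SRC2–2 coactivator peptide and 100 nM estradiol. After 3 h at room temperature, fluorescence polarization was read at Ex/Em 595/615 nm. Two independent experiments in quadruplicate.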

[6] = test system: ligand binding domain (LBD) of the VDR; details: two-hybrid assay; cited from earlier work
[7] = target: GST-hPXR-LBD (Homo sapiens, UniProt O75469); assay: TR-FRET competition assay for PXR; type: binding; details: CTA at 10 or 50 μM
GST-hPXR-LBD, sequence (O75469 146-433 limits assumed): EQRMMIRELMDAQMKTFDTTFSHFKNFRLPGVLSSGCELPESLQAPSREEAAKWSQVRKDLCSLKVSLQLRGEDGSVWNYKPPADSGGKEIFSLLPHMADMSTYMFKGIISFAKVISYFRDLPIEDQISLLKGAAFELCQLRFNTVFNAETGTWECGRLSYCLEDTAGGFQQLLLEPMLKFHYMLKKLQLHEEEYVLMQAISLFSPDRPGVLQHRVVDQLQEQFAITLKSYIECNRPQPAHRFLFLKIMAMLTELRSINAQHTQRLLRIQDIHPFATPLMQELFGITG
Summary of the method: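 TR-FRET competition in pH 7.5 buffer (50 mM Tris, 50 mM KCl, 20 mM MgCl2, 1 mM CHAPS, 0.1 mg/mL BSA, 0.05 mM DTT). Test compound added in DMSO (0.4% final); TO901317 as positive control. After 30 min, excitation 340 nm, ratio 520/490 nm ×10000. n = 8.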

[8] = target: TRβ-LBD (Homo sapiens, UniProt P10828); assay: Fluorescence polarization coactivator binding assay; type: biochemical
TRβ-LBD, sequence (P10828 217-461 limits assumed): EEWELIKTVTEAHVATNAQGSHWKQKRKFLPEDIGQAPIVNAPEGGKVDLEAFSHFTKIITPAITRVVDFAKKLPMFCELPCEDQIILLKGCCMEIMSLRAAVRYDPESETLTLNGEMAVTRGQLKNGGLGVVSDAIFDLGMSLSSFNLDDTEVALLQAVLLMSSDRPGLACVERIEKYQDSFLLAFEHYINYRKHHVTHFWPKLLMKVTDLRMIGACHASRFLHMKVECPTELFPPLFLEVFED
Summary of the method: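 TRβ-LBD used at 0.8 μM, with 7 nM Texas Red-SRC2–2 peptide and 1 μM triiodothyronine. Incubated 3 h at room temperature; fluorescence polarization measured at Ex/Em 595/615 nm. Two independent experiments in quadruplicate.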

[9] = test system: CYP24A1; assay: RT-PCR of VDR target gene CYP24A1 in Caco2 cells; type: cell-based, human
[10] = test system: iNOS; assay: RT-PCR of iNOS in IFNγ/LPS-activated RAW264.7 macrophages; type: cell-based, mouse; details: INFγ/LPS activated RAW264.7, CTA 5 and 20 μM
[11] = target: T1, VDR (Homo sapiens, UniProt P11473); assay: VDR-mediated transcription assay, CYP24A1-luciferase reporter in HEK293 cells; type: cell-based; details: HEK293, maximum reached before decrease due to toxicity
T1 sequence (P11473 1-427): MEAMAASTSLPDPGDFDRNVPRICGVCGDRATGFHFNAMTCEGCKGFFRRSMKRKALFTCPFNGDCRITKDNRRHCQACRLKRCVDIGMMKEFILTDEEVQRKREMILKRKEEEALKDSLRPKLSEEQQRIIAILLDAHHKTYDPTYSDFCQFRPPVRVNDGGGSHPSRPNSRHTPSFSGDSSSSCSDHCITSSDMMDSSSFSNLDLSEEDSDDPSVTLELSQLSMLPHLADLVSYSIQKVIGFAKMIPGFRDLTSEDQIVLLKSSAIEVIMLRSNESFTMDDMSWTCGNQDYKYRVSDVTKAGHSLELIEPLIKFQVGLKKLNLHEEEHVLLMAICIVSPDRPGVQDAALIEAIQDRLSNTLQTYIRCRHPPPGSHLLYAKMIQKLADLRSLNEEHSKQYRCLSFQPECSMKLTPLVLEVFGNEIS
Summary of the method: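 HEK293 cells grown in DMEM high glucose with NEAA, 10 mM HEPES and 10% FBS. Transfected with VDR-CMV and CYP24A1 promoter-luciferase plasmids (Lipofectamine LTX/PLUS) for 16 h at 37 °C. Cells replated at 400,000 cells/mL onto Matrigel-treated 384-well plates for 4 h. […] Bright-Glo luminescence; n = 8; non-linear regression.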

[12] = target: RARα (Homo sapiens, UniProt P10276); assay: Gal4 hybrid reporter transcription assay in HEK293T cells; type: cell-based; details: 1 μM CTA, 16 h
RARα, sequence (P10276 183-417 limits assumed): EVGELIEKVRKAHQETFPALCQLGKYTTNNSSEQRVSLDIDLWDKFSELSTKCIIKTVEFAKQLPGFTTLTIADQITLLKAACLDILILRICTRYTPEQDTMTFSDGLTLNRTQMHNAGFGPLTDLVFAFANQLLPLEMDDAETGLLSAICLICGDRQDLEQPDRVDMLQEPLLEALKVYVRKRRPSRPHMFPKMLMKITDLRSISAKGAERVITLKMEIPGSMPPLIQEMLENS
Summary of the method: (§2)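 HEK293T cells transfected using Lipofectamine LTX with pFR-Luc, pRL-SV40 and pFA-CMV plasmids encoding Gal4 fusions of the human receptor LBDs. Cells then held 16 h in OptiMEM with penicillin/streptomycin, 1 μM test compound and 0.1% DMSO. Dual-Glo luciferase read-out. Controls: 0.1% DMSO, and 1 μM TO901317 or 1 μM tretinoin as reference agonists. Duplicates, four independent repeats.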

[13] = target: TRα-LBD (Homo sapiens, UniProt P10827); assay: Fluorescence polarization coactivator binding assay; type: biochemical
TRα-LBD, sequence (P10827 148-410 isoform P10827-2 limits assumed): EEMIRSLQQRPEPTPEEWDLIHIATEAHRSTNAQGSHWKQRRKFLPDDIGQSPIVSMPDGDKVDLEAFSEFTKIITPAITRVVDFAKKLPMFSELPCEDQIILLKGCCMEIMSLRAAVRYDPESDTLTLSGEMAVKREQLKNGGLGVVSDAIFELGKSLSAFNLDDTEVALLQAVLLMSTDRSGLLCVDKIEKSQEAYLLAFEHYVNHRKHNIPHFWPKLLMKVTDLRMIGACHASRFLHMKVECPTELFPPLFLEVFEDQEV
Summary of the method: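 FP coactivator binding with TRα-LBD (1 μM), Texas Red-labelled SRC2–2 (7 nM) and triiodothyronine (100 nM). Incubated 3 h at room temperature; polarization read at 595/615 nm (Ex/Em). Two independent experiments, quadruplicate wells.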

[14] = target: RXRα-LBD (Homo sapiens, UniProt P19793); assay: Fluorescence polarization coactivator binding assay; type: biochemical
RXRα-LBD, sequence (P19793 227-458 limits assumed): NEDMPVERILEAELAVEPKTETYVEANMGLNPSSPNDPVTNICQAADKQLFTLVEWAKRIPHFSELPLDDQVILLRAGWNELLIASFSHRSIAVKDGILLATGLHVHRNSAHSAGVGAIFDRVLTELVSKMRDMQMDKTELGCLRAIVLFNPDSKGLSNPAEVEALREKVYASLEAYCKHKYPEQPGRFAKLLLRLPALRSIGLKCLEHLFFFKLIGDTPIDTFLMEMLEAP
Summary of the method: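 RXRα-LBD (1 μM) combined with Texas Red-SRC2–3 peptide (7 nM) and bexarotene (2 μM). Incubated 3 h at room temperature; polarization detected at 595/615 nm. Two independent experiments, each in quadruplicate.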

[15] = target: ERα-LBD (Homo sapiens, UniProt P03372); assay: Fluorescence polarization coactivator binding assay; type: biochemical
ERα-LBD, sequence (P03372 311-547 limits assumed, species assumed): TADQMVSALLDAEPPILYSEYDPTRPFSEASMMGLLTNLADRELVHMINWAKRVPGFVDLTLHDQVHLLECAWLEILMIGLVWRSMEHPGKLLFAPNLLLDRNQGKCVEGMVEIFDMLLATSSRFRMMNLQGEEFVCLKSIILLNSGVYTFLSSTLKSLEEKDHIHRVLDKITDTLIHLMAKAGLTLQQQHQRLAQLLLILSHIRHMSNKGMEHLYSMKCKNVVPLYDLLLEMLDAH
Summary of the method: as §1

[16] = target: T1, VDR; assay: VDR transcription assay in the presence of 100 nM 1,25; type: cell-based
[17] = target: GST-CAR-LBD (Homo sapiens, UniProt Q14994); assay: TR-FRET coactivator binding assay for CAR; type: biochemical; details: CTA at 10 or 50 μM
GST-CAR-LBD, sequence (Q14994 109-352 limits assumed): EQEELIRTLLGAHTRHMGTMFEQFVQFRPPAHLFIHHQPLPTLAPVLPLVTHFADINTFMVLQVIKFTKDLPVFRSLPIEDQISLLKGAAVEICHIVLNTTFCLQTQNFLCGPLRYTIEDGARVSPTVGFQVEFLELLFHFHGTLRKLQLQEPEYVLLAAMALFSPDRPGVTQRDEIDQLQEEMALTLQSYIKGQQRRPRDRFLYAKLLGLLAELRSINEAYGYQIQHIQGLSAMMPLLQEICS

[18] = target: LXR α (Homo sapiens, UniProt Q13133); assay: Gal4 hybrid reporter transcription assay in HEK293T cells; type: cell-based; details: 1 μM CTA, 16 h
LXR α, sequence (Q13133 209-447 limits assumed): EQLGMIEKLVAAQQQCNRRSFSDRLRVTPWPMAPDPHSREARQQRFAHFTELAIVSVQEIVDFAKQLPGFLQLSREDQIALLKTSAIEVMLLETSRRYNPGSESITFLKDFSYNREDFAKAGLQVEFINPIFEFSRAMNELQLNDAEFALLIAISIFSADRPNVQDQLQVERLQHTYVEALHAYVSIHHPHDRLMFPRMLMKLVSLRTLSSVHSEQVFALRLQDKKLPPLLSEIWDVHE
Summary of the method: as §2

[19] = test system: HEK293 cells; assay: Viability assay, CellTiter-Glo; type: cell-based; details: HEK293, 18 h exposure
Summary of the method: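 HEK293 cells transfected and dosed as in the VDR transcription assay. After 18 h at 37 °C, 5% CO2, CellTiter-Glo luminescence measured (intracellular ATP). Eight measurements per concentration, averaged with SEM. LD50 derived by non-linear regression.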

[20] = test system: IL-1β; assay: RT-PCR of IL-1β in IFNγ/LPS-activated RAW264.7 macrophages; type: cell-based, mouse; details: INFγ/LPS activated RAW264.7, CTA 5 and 20 μM
[21] = subcutaneous administration; cited from earlier work
[22] = target: AR-LBD (Homo sapiens, UniProt P10275); assay: Fluorescence polarization coactivator binding assay; type: biochemical
AR-LBD, sequence (P10275 669-900 limits assumed): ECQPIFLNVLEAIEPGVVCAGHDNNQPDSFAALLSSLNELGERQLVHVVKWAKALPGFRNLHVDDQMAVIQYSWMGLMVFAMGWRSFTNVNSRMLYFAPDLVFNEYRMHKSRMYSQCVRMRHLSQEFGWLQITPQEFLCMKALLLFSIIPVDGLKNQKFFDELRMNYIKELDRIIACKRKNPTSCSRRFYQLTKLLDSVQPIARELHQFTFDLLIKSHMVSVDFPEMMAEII
Summary of the method: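 Coactivator recruitment read by fluorescence polarization. AR-LBD at 5 μM with 7 nM Texas Red-labelled SRC2–3 peptide and 100 nM dihydrotestosterone. Incubated 3 h at room temperature, then read at Ex/Em 595/615 nm. Two independent experiments, each in quadruplicate.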

[23] = target: PPARγ-LBD (Homo sapiens, UniProt P37231); assay: Fluorescence polarization coactivator binding assay; type: biochemical
PPARγ-LBD, sequence (P37231 238-503 limits assumed, species assumed): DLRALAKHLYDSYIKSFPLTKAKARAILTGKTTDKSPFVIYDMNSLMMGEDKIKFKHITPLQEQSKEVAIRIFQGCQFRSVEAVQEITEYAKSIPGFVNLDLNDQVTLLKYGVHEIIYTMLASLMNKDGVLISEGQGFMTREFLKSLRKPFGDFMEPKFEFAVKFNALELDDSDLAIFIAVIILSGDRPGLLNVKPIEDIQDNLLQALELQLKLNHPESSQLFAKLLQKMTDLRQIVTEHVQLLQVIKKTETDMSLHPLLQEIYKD
Summary of the method: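 Mix of PPARγ-LBD (5 μM), Texas Red-labelled DRIP2 coactivator peptide (7 nM) and rosiglitazone (5 μM). Held 3 h at room temperature, then fluorescence polarization read at Ex/Em 595/615 nm. Two independent experiments in quadruplicate.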

[24] = target: hFXR (Homo sapiens, UniProt Q96RI1); assay: FXR transcription assay, BSEP-luciferase in HeLa cells; type: cell-based; details: 24 h
hFXR, sequence (Q96RI1 whole entry): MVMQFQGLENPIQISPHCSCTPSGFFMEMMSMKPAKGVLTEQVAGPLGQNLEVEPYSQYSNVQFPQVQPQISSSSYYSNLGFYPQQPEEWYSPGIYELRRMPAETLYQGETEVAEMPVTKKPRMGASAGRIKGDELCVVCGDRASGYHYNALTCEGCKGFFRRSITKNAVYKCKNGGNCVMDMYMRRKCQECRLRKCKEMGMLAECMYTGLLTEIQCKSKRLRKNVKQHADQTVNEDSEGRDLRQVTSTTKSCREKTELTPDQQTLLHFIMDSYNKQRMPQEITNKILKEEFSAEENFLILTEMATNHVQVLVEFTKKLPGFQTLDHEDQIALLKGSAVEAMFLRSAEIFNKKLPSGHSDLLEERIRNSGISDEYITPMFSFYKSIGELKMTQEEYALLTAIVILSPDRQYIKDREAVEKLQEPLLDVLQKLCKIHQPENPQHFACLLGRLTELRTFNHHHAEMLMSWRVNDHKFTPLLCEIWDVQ
hFXR, sequence (P19793 whole entry partner): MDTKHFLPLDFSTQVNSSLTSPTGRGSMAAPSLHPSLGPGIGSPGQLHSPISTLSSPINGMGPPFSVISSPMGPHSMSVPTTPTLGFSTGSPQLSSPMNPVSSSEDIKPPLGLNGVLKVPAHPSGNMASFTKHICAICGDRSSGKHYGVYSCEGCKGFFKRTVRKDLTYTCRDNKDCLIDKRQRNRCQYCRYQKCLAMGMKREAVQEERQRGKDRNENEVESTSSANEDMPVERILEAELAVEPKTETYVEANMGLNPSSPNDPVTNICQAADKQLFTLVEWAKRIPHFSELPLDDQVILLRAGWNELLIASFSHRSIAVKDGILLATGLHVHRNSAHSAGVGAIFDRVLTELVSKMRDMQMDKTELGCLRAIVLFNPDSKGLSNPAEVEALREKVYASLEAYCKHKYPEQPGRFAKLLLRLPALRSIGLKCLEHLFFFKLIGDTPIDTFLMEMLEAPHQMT
Summary of the method: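 HeLa cells grown in DMEM high glucose with 10% FCS, seeded at 8000 cells/well 24 h before transfection, then switched to 0.5% charcoal-stripped FCS. Calcium phosphate co-transfection with pcDNA3-hFXR, pSG5-hRXR, a BSEP promoter-luciferase (pGL3basic) reporter and pRL-SV40. Test compound added in 0.1% DMSO in phenol red-free medium for 24 h. Dual-Glo luciferase read-out. Controls: 0.1% DMSO and 1 μM GW4064. Triplicates, four independent repeats.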

[25] = target: LXR β (Homo sapiens, UniProt P55055); assay: Gal4 hybrid reporter transcription assay in HEK293T cells; type: cell-based; details: 1 μM CTA, 16 h
LXR β, sequence (P55055 222-460 limits assumed): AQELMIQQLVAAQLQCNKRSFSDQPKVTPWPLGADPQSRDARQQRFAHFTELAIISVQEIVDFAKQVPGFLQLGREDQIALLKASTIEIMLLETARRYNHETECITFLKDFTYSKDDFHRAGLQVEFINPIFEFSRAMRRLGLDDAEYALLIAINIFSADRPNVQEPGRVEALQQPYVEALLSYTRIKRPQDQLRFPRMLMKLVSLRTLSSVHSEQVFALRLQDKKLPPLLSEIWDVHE
Summary of the method: as §2

[26] = target: T2, Danio Rerio vitamin D receptor ligand binding domain (Danio rerio, UniProt Q9PTN2 156-453); assay: crystal structure
T2 sequence (looked up): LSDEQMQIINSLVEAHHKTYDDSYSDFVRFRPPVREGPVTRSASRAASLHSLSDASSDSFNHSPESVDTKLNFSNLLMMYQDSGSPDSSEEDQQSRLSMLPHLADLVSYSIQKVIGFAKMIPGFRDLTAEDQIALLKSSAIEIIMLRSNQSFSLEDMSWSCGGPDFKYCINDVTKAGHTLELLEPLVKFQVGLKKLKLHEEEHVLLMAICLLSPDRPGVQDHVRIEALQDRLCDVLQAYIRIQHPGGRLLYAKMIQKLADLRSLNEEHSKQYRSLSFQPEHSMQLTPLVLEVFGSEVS

C=C1/C(=C\C=C2/CCC[C@]3(C)[C@@H]([C@H](C)CCCC(C)(C)O)CC[C@@H]23)C[C@@H](O)C[C@@H]1O [1,25(OH)2D3, 1α,25-dihydroxyvitamin D3, reference compound]
IL-1β protein (HTRF) [1]: Reduced IL-1β protein | production of NO in comparison to vehicle [2]: reduced the production of NO

C=C1/C(=C\C=C2/CCC[C@]3(C)[C@@H]([C@H](C)CC(=O)O)CC[C@@H]23)C[C@@H](O)C[C@@H]1O [CTA, (R)-3-((1R,3aS,7aR,E)-4-((Z)-2-((3S,5R)-3,5-dihydroxy-2-methylenecyclohexylidene)ethylidene)-7a-methyloctahydro-1H-inden-1-yl)butanoic acid]
IL-1β protein (HTRF) [1]: Reduced IL-1β protein | cytotoxic effects (luminescence viability assay) [3]: absence of any cytotoxic effects | CYP24A1 upregulation in DU145 cells [4]: 9 fold | activation of estrogen receptor ERβ [5]: not activated | recruitment of SRC-1 to VDR LBD [6]: induces recruitment of SRC-1 | binding to PXR [7]: did not bind | activation of thyroid receptor TRβ [8]: not activated | expression of CYP24A1 in the presence of 1,25(OH)2D3 ([9]; Caco2, 18 h, co-treatment with 1,25(OH)2D3): strongly induced | CYP24A1 upregulation compared to lithocholic acid at 10 μM ([9]; intestinal cells (Caco2), CTA at 10 μM): 100 fold | iNOS gene transcription (RT-PCR) [10]: reduction of gene transcription was observed | level of activation of gene expression in comparison to 100 nM 1,25(OH)2D3 [11]: 30% | activation of retinoic acid receptor [12]: not activated | activation of thyroid receptor TRα [13]: not activated | activation of retinoid X receptor [14]: not activated | production of NO in comparison to vehicle [2]: significant reduction | activation of estrogen receptor ERα [15]: not activated | IC50 [16]: 72.2 µM | induction of CAR-coactivator interactions [17]: did not bind to PXR or induce CAR-coactivator interactions | activation of liver X receptor α [18]: not activated | LD50 (Cell-titer Glo viability) [19]: 96.0 µM | IL-1β gene transcription (RT-PCR) [20]: reduction of gene transcription was observed | antirachitic activity [21]: antirachitic activity | activation of androgen receptor [22]: not activated | activation of peroxisome proliferator-activated receptor [23]: not activated | activation of farnesoid X receptor [24]: not activated | activation of liver X receptor β [25]: not activated

C=C1/C(=C\C=C2/CCC[C@]3(C)[C@@H]([C@H](C)CC(=O)OC)CC[C@@H]23)C[C@@H](O)C[C@@H]1O [CTA-ME, Methyl (R)-3-((1R,3aS,7aR,E)-4-((Z)-2-((3S,5R)-3,5-dihydroxy-2-methylenecyclohexylidene)ethylidene)-7a-methyloctahydro-1H-inden-1-yl)butanoate]
level of activation of gene expression in comparison to 100 nM 1,25(OH)2D3 [11]: 30% | IC50 [16]: 8.16 µM | LD50 (Cell-titer Glo viability) [19]: 13.9 µM | antirachitic activity [21]: antirachitic activity

B1: coactivator MED1 NR2 peptide (peptide)
peptide: NHPMLMNLLKDN
binding result [26]: binds
